Measurements: ChEMBL document CHEMBL1141462, “Tetranorclerodanes and clerodane-type diterpene glycosides from Dicranopteris dichotoma” (J Nat Prod, 2007)

What was measured:
[1] = system: Human immunodeficiency virus 1; experiment: Antiviral activity against HIV1; assay type: functional, organism-based
In short: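 HIV-1 activity was measured as inhibition of virus-induced cytopathic effect and reported as EC50.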

[2] = Cytotoxicity against C8166 cells by MTT assay; assay type: cell-based; details: human
In short: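 C8166 cells were used, with viability read by MTT. Cytotoxicity was expressed as CC50.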

[3] = Selectivity index, CC50 against C8166 cell/ EC50 against HIV1; assay type: functional
In short: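 The ratio is CC50 divided by EC50. CC50 comes from MTT cytotoxicity in C8166 cells, and EC50 from inhibition of HIV-1 cytopathic effect.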

Structure (SMILES) | EC50 [1] | CC50 [2] | Ratio CC50/EC50 [3]
C[C@@H]1C[C@H](O)[C@@]2(C)C(C=O)=CCC[C@@H]2[C@@]1(C)CC(=O)O | 325 µM | 713 µM | >2.19
C=C[C@](C)(O)CC[C@@]1(C)[C@H](C)C[C@H](O[C@@H]2O[C@@H](C)[C@H](O[C@@H]3O[C@H](COC(C)=O)[C@@H](O)[C@H](O)[C@H]3O)[C@@H](O)[C@H]2O)[C@@]2(C)C(C)=CCC[C@H]12 | 110 µM | 121 µM | 1.1
CC1=CCC[C@@H]2[C@@](C)(CC(=O)O)[C@H](C)C[C@H](O)[C@@]12C [AYLTHONIC ACID] | 197 µM | 751 µM | >3.81
C[C@@H]1C[C@H](O)[C@@]2(C)C(CO)=CCC[C@@H]2[C@@]1(C)CC(=O)O | 302 µM | 709 µM | >2.34
CC(=O)OC[C@H]1O[C@@H](O[C@@H]2[C@@H](O)[C@@H](O)[C@H](O[C@H]3C[C@@H](C)[C@](C)(CC/C(C)=C/CO)[C@H]4CCC=C(C)[C@]34C)O[C@H]2C)[C@H](O)[C@@H](O)[C@@H]1O | 76.3 µM | 136 µM | 1.78
C=C[C@](C)(O)CC[C@@]1(C)[C@H](C)C[C@H](O[C@@H]2O[C@@H](C)[C@H](O[C@@H]3O[C@H](CO)[C@@H](OC(C)=O)[C@H](O)[C@H]3O)[C@@H](O)[C@H]2O)[C@@]2(C)C(C)=CCC[C@H]12 | 145 µM | 305 µM | >2.09
Cc1cn([C@H]2C[C@H](N=[N+]=[N-])[C@@H](CO)O2)c(=O)[nH]c1=O [ZIDOVUDINE] | 0.0147 µM | 5750 µM | 390406.06
CC1=CCC[C@@H]2[C@@](C)(CC/C(C)=C/CO)[C@H](C)C[C@H](O[C@@H]3O[C@@H](C)[C@H](O[C@@H]4O[C@H](CO)[C@@H](O)[C@H](O)[C@H]4O)[C@@H](O)[C@H]3O)[C@@]12C | 85.1 µM | 325 µM | >3.82
C=C[C@@](C)(O)CC[C@@]1(C)[C@H](C)C[C@H](O)[C@@]2(C)C(C)=CCC[C@H]12 | 59.4 µM | 653 µM | >10.99
